From ChEMBL document CHEMBL3243924, “Synthesis and biological activity of 5-fluoro- and 5-methyl-1,3-oxazine-2,6(3H)-dione” (J Med Chem, 1979)

What was measured:
[1] = Stability of the compound in mouse […] cell growth medium assessed as compound degradation
L1210 = test: Growth inhibition of mouse L1210 cells; format: functional
Enterococcus faecium [2] = test: Growth inhibition of Streptococcus faecium assessed as [I]/[S] for 50% growth inhibition in presence of 1 uM to 1 mM cytidine; format: functional
Enterococcus faecium [3] = test: Growth inhibition of Streptococcus faecium assessed as [I]/[S] for 50% growth inhibition in presence of 1 uM to 1 mM 2'-deoxycytidine; format: functional
Escherichia coli = test: Growth inhibition of Escherichia coli; format: functional
Enterococcus faecium [4] = test: Growth inhibition of Streptococcus faecium assessed as [I]/[S] for 50% growth inhibition in presence of 1 uM to 1 mM thymidine; format: functional
Enterococcus faecium [5] = test: Growth inhibition of Streptococcus faecium assessed as inhibition index [I]/[S] for 50% growth inhibition in presence of 1 uM to 1 mM 2'-deoxyuridine; format: functional
Enterococcus faecium [6] = test: Growth inhibition of Streptococcus faecium assessed as [I]/[S] for 50% growth inhibition in presence of 1 uM to 1 mM uracil; format: functional
[7] = Half life in synthetic growth medium at 37 degC
Enterococcus faecium [8] = test: Growth inhibition of Streptococcus faecium assessed as [I]/[S] for 50% growth inhibition in presence of 1 uM to 1 mM cytosine; format: functional
[9] = Stability of the compound in bacterial growth medium assessed as compound degradation at pH 7.2; settings: buffer
How it was run: (§1)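 Compound held in bacterial growth medium at pH 7.2. Degradation was followed as the time-dependent decrease in UV absorbance at 306 nm.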

Enterococcus faecium [10] = test: Growth inhibition of Streptococcus faecium assessed as [I]/[S] for 50% growth inhibition in presence of 1 uM to 1 mM thymine; format: functional
[11] = Stability of the compound in bacterial growth medium by UV spectra analysis; how it was run: as §1
Enterococcus faecium [12] = test: Growth inhibition of Streptococcus faecium; format: functional
Enterococcus faecium [13] = test: Growth inhibition of Streptococcus faecium assessed as [I]/[S] for 50% growth inhibition in presence of 1 uM to 1 mM uridine; format: functional
[14] = Stability of the compound in synthetic growth medium assessed as compound remaining at 37 degC after 16 hrs; format: physicochemical; settings: read-out: Stability

SMILES | Stability [1] | ID50 (L1210) | Ratio (Enterococcus faecium [2]) | Ratio (Enterococcus faecium [3]) | ID50 (Escherichia coli) | Ratio (Enterococcus faecium [4]) | Ratio (Enterococcus faecium [5]) | Ratio (Enterococcus faecium [6]) | half-life [7] [min] | Ratio (Enterococcus faecium [8]) | Stability [9] | Ratio (Enterococcus faecium [10]) | Stability [11] | ID50 (Enterococcus faecium [12]) | Ratio (Enterococcus faecium [13]) | remaining at 16 h [14] [%]
O=c1[nH]cc(F)c(=O)o1 | Unstable | 1 ×10⁻⁵ M | 8 | 10 | 1 ×10⁻⁷ M | 110 | 100 | 90 | 240 | 7 | Unstable | 120 | Unstable | 9 ×10⁻⁸ M | 90 | –
O=c1cc[nH]c(=O)o1 | – | 4 ×10⁻⁵ M | – | – | 4 ×10⁻⁷ M | – | – | – | – | – | – | – | – | 2 ×10⁻⁵ M | – | 15
Cc1c[nH]c(=O)oc1=O | – | >1 ×10⁻⁴ M | – | – | 3 ×10⁻⁴ M | – | – | – | – | – | – | – | – | >1 ×10⁻⁴ M | – | –
